Published values gathered from unrelated publications.
Protocols differ between the studies behind these lines.
Target: Receptor-interacting serine/threonine-protein kinase 2 (RIPK2, Homo sapiens, UniProt O43353)

The remaining binding of `Cc1cnc(Nc2ccc(C(=O)N3CCC(N4CCCC4)CC3)cc2)nc1-c1cc2ccccc2s1` is reported as 81% (binding, competition with immobilised ligand; 1 µM).
With `c1cncc(-c2cccc(Nc3nccc(NC4CCCCC4)n3)c2)c1` the remaining binding was 39% (binding, competition with immobilised ligand; 10 µM).
`c1ccc(N2CCN(Cc3nc4ccccc4[nH]3)CC2)nc1` gave a remaining binding of 100% (binding, competition with immobilised ligand; 1 µM).
`Nc1ncc2c(n1)-c1c([nH]c3ccc(C#CC4CC4)cc13)CCCC2` gave a remaining binding of 100% (binding, competition with immobilised ligand; 1 µM).
With `C[C@@H]1CCN(c2nccc(-c3cnn4ncccc34)n2)C1` the remaining binding was 91% (binding; 1 µM).
With `CN([C@@H]1CCc2c(CC(=O)O)c3ccccc3n2C1)S(=O)(=O)c1ccc(F)cc1` the remaining binding was 92% (cell-free assay, competition with immobilised ligand; 1 µM).
With `FC(F)(F)Oc1cccc(-c2cnc3ccc(-c4ccncc4)nn23)c1` the remaining binding was 42% (binding, competition with immobilised ligand; 5 µM).
`COc1cnc(Nc2cccc(S(N)(=O)=O)c2)nc1N1CCN(c2ccccc2)C(=O)C1` has a remaining binding of 100% (binding, competition with immobilised ligand; 1 µM).
`CN(CCCC(F)(F)F)c1nccc(-c2cnn3ncccc23)n1` gave a remaining binding of 89% (binding; 1 µM).
For `C=CC(=O)N1CCC(C(=O)NCC(=O)N2CCN(c3nc(-c4cnc(N)nc4C(F)F)nc(N4CCOCC4)n3)CC2)CC1`, the remaining binding was 100% (binding, competition with immobilised ligand; 1 µM).
For `O=C(NCCCN1CCOCC1)c1ccc(Nc2ncc(Cl)c(-c3ccc(Cl)s3)n2)cc1`, the remaining binding was 100% (binding, competition with immobilised ligand; 1 µM).
`O=C(NCc1ncc(C(F)(F)F)cc1Cl)c1ccc2c(c1)C1(CCS(=O)(=O)CC1)[C@H](C1CC1)N2S(=O)(=O)c1ccc(F)cc1` has a remaining binding of 100% (cell-free assay, competition with immobilised ligand; 1 µM).
The remaining binding of `COc1ncc2cc3ccccc3nc2c1C#N` is reported as 100% (cell-free assay, competition with immobilised ligand; 5 µM).
The remaining binding of `O=C(NCC1CCOCC1)c1n[nH]cc1NC(=O)c1c(F)cccc1F` is reported as 100% (binding, competition with immobilised ligand; 1 µM).
`CC1CCCN1c1nccc(-c2cnn3ncccc23)n1` (stereo not shown) gave a remaining binding of 89% (binding; 1 µM).
With `O=C(c1ccc(Nc2ncc(Cl)c(-c3cc4ccccc4s3)n2)cc1)N1CCC(N2CCCC2)CC1` the remaining binding was 98% (binding, competition with immobilised ligand; 1 µM).
The remaining binding of `C[C@@H]1CN(c2cc(-c3nn(C)c4ccc(OC5(C)CC5)cc34)ncn2)C[C@H](C)O1` is reported as 100% (cell-free assay, competition with immobilised ligand; 1 µM).
The remaining binding of `N[C@H]1CCN(c2nccc(-c3cnn4ncccc34)n2)C1` is reported as 100% (binding; 1 µM).
With `O=C(NC[C@@H]1[C@H]2CN(C(=O)OCc3cc(C(F)(F)F)cc(C(F)(F)F)c3)C[C@@H]12)c1ccc2[nH]nnc2c1` the remaining binding was 64% (cell-free assay, competition with immobilised ligand; 1 µM).
`COc1ccnn2ncc(-c3ccnc(N(C)C)n3)c12` gave a remaining binding of 100% (binding; 1 µM).
With `Cc1cc(NC(=O)c2cccc(S(F)(F)(F)(F)F)c2)cc(-n2ccn3nc(-c4cccnc4)cc23)c1` the remaining binding was 88.6% (cell-free assay, competition with immobilised ligand; 1 µM).
`Cc1cnn2ncc(-c3ccnc(N(C)C)n3)c2c1` gave a remaining binding of 100% (binding; 1 µM).
